This is an account of results in ChEMBL document CHEMBL3352262, “Synthesis and structure-activity relationships of pteridine dione and trione monocarboxylate transporter 1 inhibitors” (J Med Chem, 2014).

Data set [1] concerns Raji. The experiment in a line: Growth inhibition of human Raji cells after 96 hrs by MTT assay. The format is functional, cell-based. Put shortly: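 Human Raji Burkitt lymphoma cells were seeded at 20000/well and cultured with compound or vehicle for 4 days (96 h) in 5% CO2. MTT reagent was added for 5 h, then 2-propanol/0.04 N HCl, and absorbance was read at 570 and 630 nm. EC50 came from curve fitting.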
(In general: Tetrazolium dyes change colour on reduction, which living cells bring about.)

The test system of data set [2] is MCF7. The experiment in a line: Growth inhibition of human MCF7 cells overexpressing MCT4 up to 10 uM after 4 days by MTT assay. The format is cell-based. The settings on record: mcf7, 96 h. Summed up:
(§1)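 MCF7 cells engineered to overexpress mouse MCT1 or human MCT4 were seeded at 2000/well and compound was added the next day. Cells were cultured 4 days in 5% CO2, then given MTT reagent for 5 h and solubilized with 2-propanol/0.04 N HCl. Absorbance was read at 570 and 630 nm, in triplicate. The highest concentration tested on MCF7_MCT4 cells was 10 μM.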

In data set [3] the test system is MCF7. The experiment in a line: Growth inhibition of human MCF7 cells overexpressing MCT4 at 10 uM after 4 days by MTT assay. The format is cell-based. The settings on record: mcf7, 96 h. Summed up: as §1
The subject of data set [4] is MCF7. The experiment in a line: Growth inhibition of human MCF7 cells overexpressing MCT1 after 4 days by MTT assay. The format is functional, cell-based. Conditions: MCF7, 96 h. Summed up: as §1
Data set [5] has as its system MCF7. The experiment in a line: Growth inhibition of human MCF7 cells overexpressing MCT4 after 4 days by MTT assay. The data set is classed as cell-based. Conditions: MCF7, 96 h. Put shortly:
as §1

Data set [6] addresses T1, Monocarboxylate transporter 4 (Homo sapiens) (UniProt O15427).
T1 sequence (whole entry): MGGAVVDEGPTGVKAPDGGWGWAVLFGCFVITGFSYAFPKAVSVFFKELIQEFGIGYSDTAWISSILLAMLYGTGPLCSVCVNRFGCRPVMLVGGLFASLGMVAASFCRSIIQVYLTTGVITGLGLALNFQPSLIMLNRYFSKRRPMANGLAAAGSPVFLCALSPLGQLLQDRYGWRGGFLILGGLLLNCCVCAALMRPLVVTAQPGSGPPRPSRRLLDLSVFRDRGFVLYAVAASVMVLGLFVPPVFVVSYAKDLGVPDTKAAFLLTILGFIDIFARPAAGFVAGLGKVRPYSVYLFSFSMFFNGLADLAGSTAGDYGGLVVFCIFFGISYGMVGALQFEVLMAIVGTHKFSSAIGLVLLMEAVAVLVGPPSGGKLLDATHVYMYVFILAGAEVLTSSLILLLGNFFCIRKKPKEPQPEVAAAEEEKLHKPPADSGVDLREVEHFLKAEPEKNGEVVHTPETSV
The experiment in a line: Inhibition of MCT4 (unknown origin) overexpressed in human MCF7 cells assessed as inhibition of transporter-mediated [14C]lactate transport after 10 mins by scintillation counting. The data set is classed as cell-based.

pEC50: −log10 of the molar value. Active and inactive are the calls of the source. The rule behind the calls is not given here.

With `CC(C)Cn1c(=O)n(C)c(=O)c2c1nc(Cc1cccc3ccccc13)c(=O)n2CCCCCO`, the pEC50 (as a rule, −log10 of the EC50, conventionally taken in molar units) in data set [1] was 5.85.
Same read-out and setting: the result for `CC(C)Cn1c(=O)n(C)c(=O)c2nc(-c3nnn(C)c3CCCO)c(Cc3cccc4ccccc34)nc21` reads under 5.00.
In data set [1], `CC(C)Cn1c(=O)n(C)c(=O)c2nc(SCCCCO)c(Cc3cccc4ccccc34)nc21` had a negative logarithm of the EC50 (pEC50) of 7.43. For the same compound, the Activity entry in data set [2] was “Non-toxic”.
For `CC(C)Cn1c(=O)n(C)c(=O)c2nc(CCCCCO)c(Cc3cccc4ccccc34)nc21`, the pEC50 in data set [1] was 7.24. Further, the Activity entry in data set [2] is reported as “Non-toxic”.
Consider `CC(C)Cn1c(=O)n(C)c(=O)c2c1nc(Cc1cccc3ccccc13)c(=O)n2CCCCCCO`, for which the pEC50 in data set [1] is under 5.00.
Same read-out and setting: the result for `CC(C)Cn1c(=O)n(C)c(=O)c2nc(-c3[nH]nnc3CCCO)c(Cc3cccc4ccccc34)nc21` reads 5.22; that for `CC(C)Cn1c(=O)n(C)c(=O)c2nc(C(=O)NCCCO)c(Cc3cccc4ccccc34)nc21`, under 5.00.
In the case of `CC(C)Cn1c(=O)n(C)c(=O)c2nc(-c3c(CCCO)nnn3C)c(Cc3cccc4ccccc34)nc21`, in data set [1], the negative logarithm of the EC50 (pEC50) was under 5.00.
Same read-out and setting: the same measure for `Cc1n[nH]c(C)c1Cc1sc2c(c1C(=O)N1C[C@H](O)CO1)c(=O)n(C)c(=O)n2CC(C)C`: 7.74; for `CC(C)Cn1c(=O)n(C)c(=O)c2c1nc(Cc1cccc3ccccc13)c(=O)n2CCCCO`: 6.82; for `CC(C)Cn1c(=O)n(C)c(=O)c2nc(SCCCO)c(Cc3cccc4ccccc34)nc21`: 6.82.
`CC(C)Cn1c(=O)n(C)c(=O)c2nc(SCCO)c(Cc3cccc4ccccc34)nc21` gave a pEC50 in data set [1] of 5.55.
For `CC(C)Cn1c(=O)n(C)c(=O)c2[nH]c(=O)c(Cc3cccc4ccccc34)nc21`, the pEC50 in data set [1] is under 5.00.
`CC(C)Cn1c(=O)n(C)c(=O)c2nc([S+]([O-])CCCO)c(Cc3cccc4ccccc34)nc21` (stereo not drawn) gave a negative-log EC50 (pEC50) in data set [1] of 5.70.
For `Cc1n[nH]c(C)c1Cc1nc2c(nc1CCCCCO)c(=O)n(C)c(=O)n2CC(C)C`, the pEC50 in data set [1] was under 5.00.
Turning to `CC(C)Cn1c(=O)n(C)c(=O)c2nc(C(=O)N(C)CCCO)c(Cc3cccc4ccccc34)nc21`, the negative-log EC50 (pEC50) in data set [1] was under 5.00.
Still for that read-out and setting: the same measure for `COCCCCCc1nc2c(=O)n(C)c(=O)n(CC(C)C)c2nc1Cc1cccc2ccccc12`: 5.24.
For `CC(C)Cn1c(=O)n(C)c(=O)c2nc(/C=C\CCCO)c(Cc3cccc4ccccc34)nc21`, in data set [1], the pEC50 is 7.15. For the same compound, the Activity entry in data set [3] was “Toxic”.
On to `CC(C)Cc1nn(C)c(=O)c2c(SCCCO)n(Cc3cccc4ccccc34)cc12`, for which the results for the pEC50 in data set [1], in data set [4] and in data set [5] were 9.30, 7.68 and under 5.00, respectively. Moreover, the inhibition entry in data set [6] was “inactive”.
Compound `CC(C)Cn1c(=O)n(C)c(=O)c2nc(CCCCCCO)c(Cc3cccc4ccccc34)nc21` showed a negative-log EC50 (pEC50) in data set [1] of 5.77.
`CC(C)Cn1c(=O)n(C)c(=O)c2nc(CCCCO)c(Cc3cccc4ccccc34)nc21` had a pEC50 in data set [1] of 6.55. Compared with the last compound, the pEC50 is 0.78 log units higher.
Consider `CC(C)Cn1c(=O)n(C)c(=O)c2nc(S(=O)(=O)CCCO)c(Cc3cccc4ccccc34)nc21`, for which the pEC50 in data set [1] was 5.43.
